# Measurements reported in ChEMBL document CHEMBL4706740, “Structure-Activity Study of Nitazoxanide Derivatives as Novel STAT3 Pathway Inhibitors” (ACS Med Chem Lett, 2021).
# The source made the active and inactive calls. No cut-off for these calls is given here.
# Legend:
# HeLa [1] = experiment: Induction of apoptosis in human HeLa cells assessed as viable cells at 10 uM incubated for 24 hrs by Annexin V-FITC/PI staining based flow cytometry (reference value: 92.45%); format: functional; conditions: read-out: Activity
# [2] = biological target: Signal transducer and activator of transcription 3 (Homo sapiens) (UniProt P40763); experiment: Inhibition of STAT3 in human HeLa cells assessed as decrease in phosphorylation of STAT3 at Tyr705 cells pretreated with Na3VO4 phosphatase inhibitor measured at 80 uM incubated for 1 hr by Western blot analysis; format: cell-based
# Signal transducer and activator of transcription 3 (Homo sapiens), sequence (P40763 whole entry): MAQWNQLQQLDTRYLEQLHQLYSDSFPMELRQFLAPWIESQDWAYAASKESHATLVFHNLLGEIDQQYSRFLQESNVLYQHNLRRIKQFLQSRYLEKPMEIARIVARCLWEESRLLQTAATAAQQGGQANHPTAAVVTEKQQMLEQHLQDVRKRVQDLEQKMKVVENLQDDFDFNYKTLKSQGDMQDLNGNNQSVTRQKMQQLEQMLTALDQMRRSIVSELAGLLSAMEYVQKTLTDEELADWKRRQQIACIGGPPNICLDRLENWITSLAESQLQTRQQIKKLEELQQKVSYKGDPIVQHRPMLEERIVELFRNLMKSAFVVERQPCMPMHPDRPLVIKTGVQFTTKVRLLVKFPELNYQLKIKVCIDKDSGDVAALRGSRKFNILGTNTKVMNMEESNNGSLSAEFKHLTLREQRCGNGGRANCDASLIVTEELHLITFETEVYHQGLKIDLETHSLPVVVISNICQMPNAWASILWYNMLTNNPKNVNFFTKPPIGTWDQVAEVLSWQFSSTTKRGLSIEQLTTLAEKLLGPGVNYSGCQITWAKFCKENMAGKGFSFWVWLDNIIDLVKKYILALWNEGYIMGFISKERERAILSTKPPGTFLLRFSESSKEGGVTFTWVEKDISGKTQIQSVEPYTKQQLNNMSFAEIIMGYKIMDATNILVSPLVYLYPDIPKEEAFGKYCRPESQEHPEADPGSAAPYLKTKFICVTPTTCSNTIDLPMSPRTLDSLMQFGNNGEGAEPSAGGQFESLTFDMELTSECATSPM
# Summary of the method: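 HeLa cells pretreated 15 min with 25 μM Na3VO4 (phosphatase inhibitor) before compound exposure. p-STAT3 (Tyr705) assessed by Western blot of total cell lysates with specific antibodies and compared with cells not given Na3VO4.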
# HeLa [3] = experiment: Induction of apoptosis in human HeLa cells assessed as viable cells at 40 uM incubated for 24 hrs by Annexin V-FITC/PI staining based flow cytometry (reference value: 92.45%); format: functional; conditions: read-out: Activity
# HeLa [4] = experiment: Induction of apoptosis in human HeLa cells assessed as early apoptotic cells at 10 uM incubated for 24 hrs by Annexin V-FITC/PI staining based flow cytometry (reference value: 2.84%); format: functional
# [5] = biological target: Signal transducer and activator of transcription 3 (Homo sapiens) (UniProt P40763); experiment: Inhibition of STAT3 in human HeLa cells assessed as decrease in phosphorylation of STAT3 at Ser727 after 24 hrs by western blot analysis; format: cell-based; conditions: dose microM <=80, time […]
# Summary of the method: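 HeLa cells were treated with graded doses for 1 h or 24 h. Total cell lysates were immunoblotted with specific antibodies against p-STAT3 (Tyr705), p-STAT3 (Ser727) and total STAT3.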
# HeLa [6] = experiment: Induction of cell cycle arrest in human HeLa cells assessed as accumulation at G0/G1 phase at 20 uM measured after 24 hrs by flow cytometry analysis (reference value: 54.16%); format: functional
# HeLa [7] = experiment: Induction of cell cycle arrest in human HeLa cells assessed as accumulation at G2/M phase at 10 uM measured after 24 hrs by flow cytometry analysis (reference value: 11.81%); format: functional
# [8] = Cytotoxicity against human HEK 293T cells assessed as cell growth inhibition at 50 uM measured after 48 hrs by MTT assay; format: cell-based
# [9] = Apparent oral clearance in Sprague-Dawley rat at 25 mg/kg, IG; format: ADME, organism-based; conditions: in vivo, read-out: CL(app) (converted)
# Summary of the method: (§1)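 Rats, n = 3 per group, received a single dose either intragastrically (25 mg/kg) or intravenously (5 mg/kg). Plasma concentration–time curves were used to derive t1/2α, t1/2β, Vd/F, CL/F, AUC0–∞, Tmax and Cmax. Absolute oral bioavailability was calculated from the ig and iv data.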
# HL-60 = experiment: Antiproliferative activity against human HL60 cells assessed as cell growth inhibition measured after 48 hrs by MTT assay; format: functional, cell-based; conditions: HL-60, 48 h
# [10] = biological target: Signal transducer and activator of transcription 3 (Homo sapiens) (UniProt P40763); experiment: Binding affinity to GST-tagged human STAT3 using 5-carboxyfluorescein labelled peptide incubated for 1 hr by fluorescence polarization assay
# HeLa [11] = experiment: Effect on Jak2 level in human Hela cells upto 80 uM after 24 hrs by Western blot analysis; format: functional, cell-based; conditions: dose microM <=80, time […]
# [12] = Cytotoxicity against human HEK-Blue IL-6 cells assessed as cell death at 80 uM; format: cell-based; conditions: hek-blue il-6, 80 µM
# [13] = Tmax in Sprague-Dawley rat at 25 mg/kg, IG; format: ADME, organism-based; conditions: in vivo, po
# HeLa [14] = experiment: Induction of cell cycle arrest in human HeLa cells assessed as accumulation at S phase at 20 uM measured after 24 hrs by flow cytometry analysis (reference value: 34.04%); format: functional
# [15] = biological target: T1, Signal transducer and activator of transcription 5A (Homo sapiens) (UniProt P42229); experiment: Inhibition of STAT5 (unknown origin)
# T1 sequence (whole entry): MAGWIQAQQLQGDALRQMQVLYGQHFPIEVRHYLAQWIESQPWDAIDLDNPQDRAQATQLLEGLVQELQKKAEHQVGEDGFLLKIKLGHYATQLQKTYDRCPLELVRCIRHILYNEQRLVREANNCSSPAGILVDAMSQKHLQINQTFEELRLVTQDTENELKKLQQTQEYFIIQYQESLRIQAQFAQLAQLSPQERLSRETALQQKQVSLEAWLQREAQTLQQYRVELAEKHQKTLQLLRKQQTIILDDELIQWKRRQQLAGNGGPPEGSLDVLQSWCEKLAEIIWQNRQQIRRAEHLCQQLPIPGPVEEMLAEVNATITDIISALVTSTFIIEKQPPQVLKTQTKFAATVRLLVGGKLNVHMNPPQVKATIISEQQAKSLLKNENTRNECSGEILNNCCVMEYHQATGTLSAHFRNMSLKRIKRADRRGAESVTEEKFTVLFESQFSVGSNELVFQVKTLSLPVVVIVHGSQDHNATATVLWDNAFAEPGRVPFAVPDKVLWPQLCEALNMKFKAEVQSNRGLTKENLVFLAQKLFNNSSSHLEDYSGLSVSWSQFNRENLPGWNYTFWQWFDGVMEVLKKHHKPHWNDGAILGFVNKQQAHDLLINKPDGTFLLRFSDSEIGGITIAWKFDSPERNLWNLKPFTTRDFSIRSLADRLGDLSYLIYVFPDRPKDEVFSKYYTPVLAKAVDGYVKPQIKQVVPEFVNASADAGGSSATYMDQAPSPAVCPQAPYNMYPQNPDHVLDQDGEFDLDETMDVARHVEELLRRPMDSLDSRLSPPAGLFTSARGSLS
# [16] = Apparent clearance in Sprague-Dawley rat at 5 mg/kg, iv; format: ADME, organism-based; conditions: in vivo, read-out: CL(app) (converted); summary of the method: as §1
# A549 = experiment: Antiproliferative activity against human A549 cells assessed as cell growth inhibition measured after 48 hrs by MTT assay; format: functional, cell-based; conditions: A549, 48 h
# [17] = Cytotoxicity against human HEK 293T cells assessed as cell growth inhibition at 10 uM measured after 48 hrs by MTT assay; format: cell-based
# HeLa [18] = experiment: Induction of apoptosis in human HeLa cells assessed as necrotic cells at 10 uM incubated for 24 hrs by Annexin V-FITC/PI staining based flow cytometry (reference value: 0.02%); format: functional
# [19] = AUC (0 to infinity) in Sprague-Dawley rat at 25 mg/kg, IG; format: ADME, organism-based; set-up: route […], time infinity, dose 25 mg/kg; conditions: in vivo, po; summary of the method: as §1
# HeLa [20] = experiment: Induction of cell cycle arrest in human HeLa cells assessed as accumulation at G2/M phase at 40 uM measured after 24 hrs by flow cytometry analysis (reference value: 11.81%); format: functional
# [21] = Cytotoxicity against human HEK-Blue IL-6 cells assessed as cell death at > 10 uM; format: cell-based
# HeLa [22] = experiment: Induction of apoptosis in human HeLa cells assessed as early apoptotic cells at 40 uM incubated for 24 hrs by Annexin V-FITC/PI staining based flow cytometry (reference value: 2.84%); format: functional
# [23] = Elimination Half life in Sprague-Dawley rat at 5 mg/kg, iv; format: ADME, organism-based; conditions: in vivo, read-out: beta t1/2 (converted); summary of the method: as §1
# HeLa [24] = experiment: Induction of cell cycle arrest in human HeLa cells assessed as accumulation at S phase at 40 uM measured after 24 hrs by flow cytometry analysis (reference value: 34.04%); format: functional
# [25] = biological target: Signal transducer and activator of transcription 3 (Homo sapiens) (UniProt P40763); experiment: Inhibition of STAT3 in human Hela cell lysate assessed as inhibition of protein and DNA interaction upto 100 uM cells preincubated 1 hr by electrophoretic mobility shift assay; format: subcellular; conditions: dose microM <=100, time 1.0 hrs
structure (smiles),measurement,setting,value
CC(=O)Oc1ccccc1C(=O)Nc1ncc([N+](=O)[O-])s1 [NITAZOXANIDE],viability at 10 µM,HeLa [1],92.3%
same,inhibition,[2],Active
same,viability at 40 µM,HeLa [3],77.3%
same,Activity,HeLa [4],2.34%
same,inhibition,[5],Dose-dependent effect
same,Activity,HeLa [6],69.88%
same,Activity,HeLa [7],9.59%
same,"inhibition at 48 h, 50 µM",[8],24.4%
same,CL/F,[9],105 mL/min/kg
same,IC50,HL-60,20.1 µM
same,Activity,[10],inactive
same,Activity,HeLa [11],inactive
same,Activity,[12],Non-Toxic
same,Tmax,[13],2 h
same,Activity,HeLa [14],21.84%
same,inhibition,[15],inactive
same,clearance,[16],8.33 mL/min/kg
same,IC50,A549,> 50 µM
same,"inhibition at 48 h, 10 µM",[17],-3.3%
same,Activity,HeLa [18],0.02%
same,AUC(0-inf),[19],3200 ng·h/mL
same,Activity,HeLa [20],6.6%
same,Activity,[21],Non-Toxic
same,Activity,HeLa [22],7.48%
same,half-life,[23],0.3 h
same,Activity,HeLa [24],22.76%
same,inhibition,[25],inactive
